Activity calls are given as the source filed them. No cut-off for these calls is given here.
Legend:
CCRF-CEM [1] = assay: Cytotoxicity against vinblastine-resistant human CCRF-CEM cells after 72 hrs by XTT assay; format: functional, cell-based
Summary of the method: (§1)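 CCRF-CEM leukemia cells and their taxol- or vinblastine-resistant sublines given compound for 72 h. XTT read-out: after phenazine methosulfate–XTT, 6 h at 37 °C, absorbance at 450 and 630 nm. IC50 from median-effect analysis of dose-effect data at six or seven concentrations.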

[2] = Cell cycle arrest in human H1299 cells assessed as accumulation at S phase at 5 uM after 24 hrs by propidium iodide staining-based flow cytometry; format: functional; conditions: NCI-H1299
Summary of the method: (§2)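 H1299 non-small cell lung carcinoma cells exposed to compound for 24 h. Attached cells trypsinized, PBS-washed, fixed in ice-cold 70% ethanol for 30 min. Stained with 4 µg/ml propidium iodide in PBS with 1% Triton X-100 and 0.1 mg/ml RNase A. Analyzed by flow cytometry; phase percentages taken from DNA histograms.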

CCRF-CEM [3] = assay: Selectivity ratio of IC50 for vinblastine-resistant human CCRF-CEM cells to IC50 for human CCRF-CEM cells; format: functional
HCT-116 [4] = assay: Anticancer activity against human HCT116 cells xenografted in athymic mouse assessed as tumor suppression at 30 mg/kg, iv Q2D for 5 days; format: functional; conditions: HCT-116, 120 h
Summary of the method: (§3)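 Athymic nu/nu nude mice (male, ≥6 weeks, 20–24 g) carrying human tumor xenografts; dosing iv via tail vein, Q2D, in vehicle of DMSO/Tween 80/saline (50:40:160 µL). Dose level is the maximal tolerated dose determined beforehand. Tumor volume by caliper (length × width × height or width). Body weight taken as total minus tumor weight (1 mm³ = 1 mg). n = 4–5 mice.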

[5] = Cell cycle arrest in human H1299 cells assessed as accumulation at G1 phase at 2.5 uM after 24 hrs by propidium iodide staining-based flow cytometry; format: functional; conditions: NCI-H1299; summary of the method: as §2
[6] = Cytotoxicity against human H1299 cells after 72 hrs by alamar blue assay; format: functional, cell-based; conditions: NCI-H1299, 72 h
Summary of the method: (§4)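 H1299, PC3, CL1-0, CL1-5 and MCF-7 cells exposed to compound for 72 h. Alamar blue added, then 6 h at 37 °C; absorbance at 570 and 600 nm. IC50 from median-effect analysis of dose-effect data at six or seven concentrations.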

[7] = Cell cycle arrest in human H1299 cells assessed as accumulation at G2/M phase at 10 uM after 24 hrs by propidium iodide staining-based flow cytometry; format: functional; conditions: NCI-H1299; summary of the method: as §2
MX1 [8] = assay: Anticancer activity against human MX1 cells xenografted in athymic mouse assessed as complete tumor remission at 30 mg/kg, iv Q2D for 5 days measured after 70 days of tumor implantation; format: functional, organism-based; set-up: dose 30 mg/kg; summary of the method: as §3
[9] = Cell cycle arrest in human H1299 cells assessed as accumulation at S phase at 2.5 uM after 24 hrs by propidium iodide staining-based flow cytometry; format: functional; conditions: NCI-H1299; summary of the method: as §2
HCT-116 [10] = assay: Cytotoxicity against human HCT116 cells after 72 hrs by SRB assay; format: functional, cell-based; conditions: HCT-116, 72 h
Summary of the method: (§5)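 MX-1 breast and HCT-116 colon carcinoma cells exposed to compound for 72 h; growth measured by sulforhodamine B assay. IC50 from median-effect analysis of dose-effect data at six or seven concentrations.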

[11] = Cell cycle arrest in human H1299 cells assessed as accumulation at G2/M phase at 2.5 uM after 24 hrs by propidium iodide staining-based flow cytometry; format: functional; conditions: NCI-H1299; summary of the method: as §2
CCRF-CEM [12] = assay: Selectivity ratio of IC50 for taxol-resistant human CCRF-CEM cells to IC50 for human CCRF-CEM cells; format: functional
[13] = Steady state clearance in Sprague-Dawley rat at 1 mg/kg, iv up to 24 hrs by LC-MS/MS analysis; format: ADME, organism-based; set-up: dose 1 mg/kg, route intravenous; conditions: in vivo, read-out: CLss
[14] = Cell cycle arrest in human H1299 cells assessed as accumulation at G2/M phase at 5 uM after 24 hrs by propidium iodide staining-based flow cytometry; format: functional; conditions: NCI-H1299; summary of the method: as §2
MCF7 = assay: Cytotoxicity against human MCF7 cells after 72 hrs by alamar blue assay; format: functional, cell-based; conditions: MCF7, 72 h; summary of the method: as §4
CCRF-CEM [15] = assay: Cytotoxicity against taxol-resistant human CCRF-CEM cells after 72 hrs by XTT assay; format: functional, cell-based; summary of the method: as §1
PC-3 [16] = assay: Cytotoxicity against human PC3 cells after 72 hrs by alamar blue assay; format: functional, cell-based; conditions: PC-3, 72 h; summary of the method: as §4
[17] = Cytotoxicity against human CL1-5 cells after 72 hrs by alamar blue assay; format: functional, cell-based; conditions: CL1-5, 72 h; summary of the method: as §4
[18] = Cell cycle arrest in human H1299 cells assessed as accumulation at sub-G1 phase at 5 uM after 24 hrs by propidium iodide staining-based flow cytometry; format: functional; conditions: NCI-H1299; summary of the method: as §2
PC-3 [19] = assay: Anticancer activity against human PC3 cells xenografted in athymic mouse assessed as tumor suppression at 30 mg/kg, iv Q2D for 4 days; format: functional; conditions: PC-3, 96 h; summary of the method: as §3
MX1 [20] = assay: Cytotoxicity against human MX1 cells after 72 hrs by SRB assay; format: functional, cell-based; conditions: MX1, 72 h; summary of the method: as §5
[21] = Cell cycle arrest in human H1299 cells assessed as accumulation at G1 phase at 5 uM after 24 hrs by propidium iodide staining-based flow cytometry; format: functional; conditions: NCI-H1299; summary of the method: as §2
[22] = Cell cycle arrest in human H1299 cells assessed as accumulation at sub-G1 phase at 2.5 uM after 24 hrs by propidium iodide staining-based flow cytometry; format: functional; conditions: NCI-H1299; summary of the method: as §2
[23] = Cell cycle arrest in human H1299 cells assessed as accumulation at G1 phase at 10 uM after 24 hrs by propidium iodide staining-based flow cytometry; format: functional; conditions: NCI-H1299; summary of the method: as §2
U-87MG ATCC = assay: Anticancer activity against human U87MG cells xenografted in athymic mouse assessed as tumor suppression at 30 mg/kg, iv Q2D for 6 days; format: functional, organism-based; set-up: dose 30 mg/kg; summary of the method: as §3
PC-3 [24] = assay: Anticancer activity against human PC3 cells xenografted in athymic mouse assessed as tumor suppression at 40 mg/kg, iv Q2D for 3 days; format: functional; conditions: PC-3, 72 h; summary of the method: as §3
[25] = Cell cycle arrest in human H1299 cells assessed as accumulation at sub-G1 phase at 10 uM after 24 hrs by propidium iodide staining-based flow cytometry; format: functional; conditions: NCI-H1299; summary of the method: as §2
CCRF-CEM [26] = assay: Cytotoxicity against human CCRF-CEM cells after 72 hrs by XTT assay; format: functional, cell-based; summary of the method: as §1
Nucleic Acid = assay: Binding affinity to Escherichia coli plasmid EGFP-N1 DNA at 1 to 10 uM after 22 hrs by alkaline agarose gel shift assay; format: nucleic-acid assay
Summary of the method: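 Purified pEGFP-N1 plasmid DNA (1500 ng) incubated with compound (1–20 µM) in 3 mM NaCl/1 mM sodium phosphate pH 7.4/1 mM EDTA for 2 h at 37 °C. Linearized with BamHI, ethanol-precipitated, denatured in 0.5 N NaOH-10 mM EDTA. Run on 0.8% alkaline agarose gel at 4 °C, 18 V for 22 h. Ethidium bromide stain; cross-linked double-stranded DNA scored against single-stranded DNA.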

[27] = Cytotoxicity against human CL1-0 cells after 72 hrs by alamar blue assay; format: functional, cell-based; conditions: CL1-0, 72 h; summary of the method: as §4
[28] = Cell cycle arrest in human H1299 cells assessed as accumulation at S phase at 10 uM after 24 hrs by propidium iodide staining-based flow cytometry; format: functional; conditions: NCI-H1299; summary of the method: as §2
[29] = Mean residence time in Sprague-Dawley rat at 1 mg/kg, iv by LC-MS/MS analysis; format: ADME, organism-based; set-up: dose 1 mg/kg, route intravenous; conditions: in vivo

With `CN(C)CCNC(=O)c1cccc(NC(=O)Nc2ccc(N(CCCl)CCCl)cc2)c1.Cl` the IC50 (CCRF-CEM [1]) was 800 nM, the Activity [2] was 8.8% and the “Ratio IC50” value (CCRF-CEM [3]) was 6.2. The inhibition in vivo at 30 mg/kg (HCT-116 [4]) was greater than 95%, the Activity [5] was 2.3% and the IC50 [6] was 10400 nM. The Activity [7] was 62.3%, the inhibition (MX1 [8]) was “Active” and the Activity [9] was 1.8%. For the same molecule, the IC50 (HCT-116 [10]) was 690 nM, the Activity [11] was 55.9% and the “Ratio IC50” value (CCRF-CEM [12]) was 9.4. For the same molecule, the clearance [13] was 18 mL/min/kg, the Activity [14] was 60.8% and the IC50 (MCF7) was 630 nM. It also gave an IC50 (CCRF-CEM [15]) of 1220 nM, an IC50 (PC-3 [16]) of 1880 nM and an IC50 [17] of 6080 nM. For the same molecule, the Activity [18] was 19.7%, the inhibition in vivo at 30 mg/kg (PC-3 [19]) was greater than 99% and the IC50 (MX1 [20]) was 570 nM. The Activity [21] was 10.7%, the Activity [22] was 20% and the Activity [23] was 6.5%. The inhibition (U-87MG ATCC) was “Active”, the inhibition in vivo at 40 mg/kg (PC-3 [24]) was greater than 99% and the Activity [25] was 26%. For the same molecule, the IC50 (CCRF-CEM [26]) was 130 nM, the Activity (Nucleic Acid) was “Active” and the IC50 [27] was 14600 nM. For the same molecule, the Activity [28] was 5.2% and the MRT [29] was 6.6 min.

Source: ChEMBL document CHEMBL1641520, “Design, synthesis, and biological evaluation of novel water-soluble N-mustards as potential anticancer agents” (Bioorg Med Chem, 2011)
